Measurements: ChEMBL document CHEMBL1921732, “Alkaloids from the Chinese vine Gnetum montanum” (J Nat Prod, 2011)
Active and inactive are the calls of the source. No cut-off for these calls is given here.

Assays:
Pseudomonas aeruginosa [1] = experiment: Antibacterial activity against Pseudomonas aeruginosa PAO1 assessed as growth inhibition at 350 uM; format: functional, organism-based
Staphylococcus aureus = experiment: Antibacterial activity against methicillin-resistant Staphylococcus aureus 01A1095 assessed as growth inhibition at 350 uM after 19 hrs; format: functional
Procedure, shortened: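 Strain 01A1095 optical-density viability assay in caMH broth at 1980 CFU/well. Compounds were in DMSO (final 1.75%) and added before the bacteria. Plates were incubated at 37°C until OD620 reached 0.7-0.8, cooled 30 min and read at 620 nm. Vehicle served as the uninhibited-growth control and ciprofloxacin at 500 µg/mL as the kill control in internal control wells.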

Pseudomonas aeruginosa [2] = experiment: Antibacterial activity against Pseudomonas aeruginosa PAO1 assessed as growth inhibition at 175 uM; format: functional; settings: read-out: GI
Pseudomonas aeruginosa [3] = experiment: Antibacterial activity against Pseudomonas aeruginosa PAO1 assessed as growth inhibition at 87.5 uM; format: functional; settings: read-out: GI
Pseudomonas aeruginosa [4] = experiment: Antibacterial activity against Pseudomonas aeruginosa PAO1; format: functional, organism-based
[5] = Selectivity ratio of antimicrobial activity for Pseudomonas aeruginosa PAO1 over methicillin-resistant Staphylococcus aureus 01A1095; format: functional

With `COc1cc2c(cc1O)C(Cc1ccc(O)cc1)[N+](C)(C)CC2` (racemic) the “growth inhibition (GI)” value (Pseudomonas aeruginosa [1]) was “inactive” and the “growth inhibition (GI)” value (Staphylococcus aureus) was “inactive”.

For `C[N+]1(C)CCc2cc(O)c(O)cc2C1Cc1ccc(O)c(O)c1` (racemic), the “growth inhibition (GI)” value (Pseudomonas aeruginosa [1]) was “inactive” and the “growth inhibition (GI)” value (Staphylococcus aureus) was “inactive”.

For `COc1cc2c3c(c1O)-c1cc(O)c(O)cc1CC3[N+](C)(C)CC2` (racemic), the inhibition of growth at 175 µM (Pseudomonas aeruginosa [2]) was 59% and the “growth inhibition (GI)” value (Staphylococcus aureus) was “inactive”.

For `COc1cc2c3c(cc4cc(O)c(O)cc4c3c1O)[N+](C)(C)CC2`, the inhibition of growth at 87.5 µM (Pseudomonas aeruginosa [3]) was 59% and the “growth inhibition (GI)” value (Staphylococcus aureus) was “inactive”.

With `COc1cc2c(cc1O)C(Cc1ccc(O)c(O)c1)[N+](C)(C)CC2` (racemic) the “growth inhibition (GI)” value (Pseudomonas aeruginosa [1]) was “inactive” and the “growth inhibition (GI)” value (Staphylococcus aureus) was “inactive”.

`O=C([O-])C(F)(F)F.Oc1cc2c(cc1O)[C@@H]1c3ccc(O)c(O)c3C[C@H]3Cc4cc(O)c(O)cc4[N+]31CC2` (some centres undefined) gave an IC50 (Pseudomonas aeruginosa [4]) of 9.8 µM, an MIC (Pseudomonas aeruginosa [4]) of 35 µM and an inhibition of growth at 350 µM (Staphylococcus aureus; 01A1095, 19 h, read-out: GI) of 55%. For the same compound, the Selectivity ratio [5] was 36.
